# Measurements taken from ChEMBL document CHEMBL2434924, “Nonpeptidic angiotensin II AT₁ receptor antagonists derived from 6-substituted aminocarbonyl and acylamino benzimidazoles” (Eur J Med Chem, 2013).
# Key:
# [1] = target: T1, Type-2 angiotensin II receptor (Homo sapiens, UniProt P50052); experiment: Displacement of [125I]-Sar1Ile8-angiotensin 2 from angiotensin 2 AT2 receptor (unknown origin) after 180 mins by gamma counting analysis
# T1 sequence (P50052 whole entry): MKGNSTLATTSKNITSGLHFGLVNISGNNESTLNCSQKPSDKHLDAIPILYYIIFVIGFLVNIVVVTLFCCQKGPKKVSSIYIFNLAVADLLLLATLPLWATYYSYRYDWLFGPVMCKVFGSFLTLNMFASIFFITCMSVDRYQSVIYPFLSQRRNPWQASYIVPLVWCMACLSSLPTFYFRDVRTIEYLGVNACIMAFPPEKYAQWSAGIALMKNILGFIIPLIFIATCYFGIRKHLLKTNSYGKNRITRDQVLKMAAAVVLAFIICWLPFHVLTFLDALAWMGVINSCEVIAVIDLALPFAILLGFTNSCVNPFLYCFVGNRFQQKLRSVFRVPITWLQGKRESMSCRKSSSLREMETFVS
# [2] = target: T2, Type-1 angiotensin II receptor (Homo sapiens, UniProt P30556); experiment: Displacement of [125I]-Sar1Ile8-angiotensin 2 from angiotensin 2 AT1 receptor (unknown origin) after 180 mins by gamma counting analysis
# T2 sequence (P30556 whole entry): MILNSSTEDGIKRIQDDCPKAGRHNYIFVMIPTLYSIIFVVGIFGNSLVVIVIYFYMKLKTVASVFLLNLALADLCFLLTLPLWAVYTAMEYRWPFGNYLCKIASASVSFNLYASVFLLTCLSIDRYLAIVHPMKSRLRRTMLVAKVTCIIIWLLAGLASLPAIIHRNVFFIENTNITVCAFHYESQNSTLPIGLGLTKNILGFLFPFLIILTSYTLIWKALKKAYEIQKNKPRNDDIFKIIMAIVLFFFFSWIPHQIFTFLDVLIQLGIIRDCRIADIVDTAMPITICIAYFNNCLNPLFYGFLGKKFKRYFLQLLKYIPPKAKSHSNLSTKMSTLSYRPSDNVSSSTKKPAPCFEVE
# [3] = tested on: Rattus norvegicus; experiment: Antihypertensive activity in SHR rat assessed as decrease in blood pressure at 10 mg/kg, po by tail plethysmography; format: functional
# Method in brief: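 Male SHR, 19-21 weeks old, n = 6 per group, with a vehicle group (water, 10 mL/kg). Single oral dose of 10 mg/kg. Blood pressure and heart rate measured by tail plethysmography in unanesthetized rats after a warming period.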
# [4] = Antagonist activity at angiotensin 2 receptor in Japanese white rabbit thoracic aorta assessed as inhibition of angiotensin 2-induced contraction after 60 mins by Schild plot analysis; format: tissue-based, Oryctolagus cuniculus
# Method in brief: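 Helical aortic strips (3-4 mm wide, 15-20 mm long) in 10-mL baths of bicarbonate salt solution (CaCl2·2H2O 2.5, NaHCO3 25, glucose 11.1), 37 °C, 95% O2/5% CO2, isometric tension. 1 h equilibration with 15-min washes; 67 mM KCl sets maximal contraction; 30 min washout; antagonist or vehicle for 60 min, then cumulative Ang II curves, one per strip. Response as % of KCl maximum; pA2 from Schild plot.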
# [5] = target: T3, Type-1 angiotensin II receptor (Homo sapiens) (UniProt P30556); experiment: Ratio of losartan IC50 to compound IC50 for angiotensin 2 AT1 receptor (unknown origin)
# T3 sequence (whole entry): T2 sequence (P30556 whole entry)
IC50 [1] [nM],IC50 [2] [nM],Ratio IC50 [5],SMILES,Activity [3] [mmHg],pA2 [4]
53,0.3,–,CCCC(=O)Nc1cc(C)c2nc(CCC)n(Cc3ccc(-c4ccccc4C(=O)O)cc3)c2c1,–,–
61,39,–,CCCc1nc2c(C)cc(C(=O)Nc3ccc(C)cc3)cc2n1Cc1ccc(-c2ccccc2C(=O)O)cc1,–,–
718,10,–,CCCc1nc2c(C)cc(C(=O)NCCCN3CCOCC3)cc2n1Cc1ccc(-c2ccccc2C(=O)O)cc1,–,–
–,1340,–,CCCNC(=O)c1cc(C)c2nc(CCC)n(Cc3ccc(-c4ccccc4C(=O)O)cc3)c2c1,–,–
–,1010,–,CCCc1nc2c(C)cc(C(=O)N3CCOCC3)cc2n1Cc1ccc(-c2ccccc2C(=O)O)cc1,–,–
78,0.4,–,CCCc1nc2c(C)cc(NC(=O)CC)cc2n1Cc1ccc(-c2ccccc2C(=O)O)cc1,–,–
149,0.1,10,CCCc1nc2c(C)cc(NC(=O)CCc3ccccc3)cc2n1Cc1ccc(-c2ccccc2C(=O)O)cc1,>30,8.43
–,115,–,CCCc1nc2c(C)cc(C(=O)NCCCc3ccccc3)cc2n1Cc1ccc(-c2ccccc2C(=O)O)cc1,–,–
> 10000,4.9,–,CCCc1nc2c(C)cc(NC(=O)c3ccc(C)cc3)cc2n1Cc1ccc(-c2ccccc2C(=O)O)cc1,–,8.25
42,20,–,CCCc1nc2c(C)cc(C(=O)N3CCCCC3)cc2n1Cc1ccc(-c2ccccc2C(=O)O)cc1,–,–
4370,0.7,–,CCCc1nc2c(C)cc(NC(=O)OC)cc2n1Cc1ccc(-c2ccccc2C(=O)O)cc1,–,8.15
77,1.2,–,CCCc1nc2c(C)cc(NC(=O)Cc3ccccc3)cc2n1Cc1ccc(-c2ccccc2C(=O)O)cc1,–,8.21
> 10000,11,–,CCCc1nc2c(C)cc(C(=O)NCCN3CCOCC3)cc2n1Cc1ccc(-c2ccccc2C(=O)O)cc1,–,8.2
–,–,–,CCCCc1nc(Cl)c(CO)n1Cc1ccc(-c2ccccc2-c2nnn[nH]2)cc1 [LOSARTAN],–,7.92
164,13,–,CCCCNC(=O)c1cc(C)c2nc(CCC)n(Cc3ccc(-c4ccccc4C(=O)O)cc3)c2c1,–,–
–,1430,–,CCCc1nc2c(C)cc(NC(C)=O)cc2n1Cc1ccc(-c2ccccc2C(=O)O)cc1,–,–
6,3.9,–,CCCc1nc2c(C)cc(NC(=O)c3ccccc3)cc2n1Cc1ccc(-c2ccccc2C(=O)O)cc1,–,–
> 10000,3,10,CCCc1nc2c(C)cc(C(=O)NCCc3ccccc3)cc2n1Cc1ccc(-c2ccccc2C(=O)O)cc1,>30,8.51
